Measurements taken from ChEMBL document CHEMBL4257459, “Synergistic antifungal effect of cyclized chalcone derivatives and fluconazole against Candida albicans” (2017).
≈ marks a conversion by molar mass, not a printed value.

Key:
Candida albicans [1] = test: Antifungal activity against fluconazole resistant Candida albicans 167-1 in presence of fluconazole by CLSI protocol based broth microdilution method; type: functional
Method in brief: (§1)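 Checkerboard-style combination with fluconazole at a 1 : 1 ratio, over concentrations 2–4 fold below each agent's MIC alone, by CLSI broth microdilution. Fractional inhibitory concentration index calculated and interpreted as synergy (<0.5), additive (0.5–1), indifferent or antagonistic.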

Candida albicans [2] = test: Antifungal activity against fluconazole susceptible Candida albicans 004B1 by CLSI protocol based broth microdilution method; type: functional
Method in brief: (§2)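 Clinical isolates and control strain subcultured at least twice on TSA, 37 °C, 48 h. MICs by CLSI M27-A3 broth microdilution; compounds dissolved in DMSO to 2000 μg mL–1 stock. Fluconazole positive control, culture, media and DMSO vehicle controls in each run. Duplicate experiments; MIC in μg mL–1.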

Candida albicans [3] = test: Inhibition of ergosterol biosynthesis in fluconazole susceptible Candida albicans ATCC 90028 at 0.5 to 1 times MIC relative to control; type: functional
Method in brief: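 ATCC90028 grown in 50 ml TSB with MIC and ½ MIC of compound; untreated and 8 μg mL–1 fluconazole controls. Sterols extracted by alcoholic KOH method and spectrophotometrically scanned; ergosterol % calculated from A281.5 and A230 (E values 290 and 518) with dilution factor, per pellet weight.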

Candida albicans [4] = test: Inhibition of ABC efflux pumps in fluconazole susceptible Candida albicans 002B1 assessed as reduction in energy-dependent rhodamine 6G efflux in presence of 0.1 M glucose after 25 mins […] relative to control
Candida albicans [5] = test: Antifungal activity against fluconazole resistant Candida albicans 167-2 by CLSI protocol based broth microdilution method; type: functional
Method in brief: (§3)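 Broth microdilution per CLSI M27-A3 against clinical C. albicans isolates. Strains sub-cultured at least twice on Tryptone Soya Agar, 37 °C, 48 h. Compounds dissolved in DMSO at 2000 μg mL–1 stock. Fluconazole positive control, plus culture, media and vehicle controls. Run in duplicate; MIC in μg mL–1.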

Candida albicans [6] = test: Inhibition of ABC efflux pumps in fluconazole susceptible Candida albicans 003gr assessed as reduction in energy-dependent rhodamine 6G efflux in presence of 0.1 M glucose after 25 mins […] relative to control
Candida albicans [7] = test: Inhibition of ABC efflux pumps in fluconazole resistant Candida albicans A171 assessed as reduction in energy-dependent rhodamine 6G efflux in presence of 0.1 M glucose after 25 mins by fluorescence assay relative to control
Method in brief: (§4)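 Cells grown in TSB at 37 °C for 8 h, washed, resuspended in glucose-free PBS at 1 × 10^8 cells. De-energized 45 min with 5 mM deoxyglucose plus 5 mM dinitrophenol. […] Washed, sampled 5–25 min, then 0.1 M glucose added. Absorbance 527 nm, R6G from standard curve.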

Candida albicans [8] = test: Antifungal activity against fluconazole susceptible Candida albicans 0079gr in presence of fluconazole by CLSI protocol based broth microdilution method; type: functional
Candida albicans [9] = test: Inhibition of ABC efflux pumps in fluconazole resistant Candida albicans 167-2 assessed as reduction in energy-dependent rhodamine 6G efflux in presence of 0.1 M glucose after 25 mins […] relative to control
Candida albicans [10] = test: Inhibition of ABC efflux pumps in fluconazole susceptible Candida albicans 0079gr assessed as reduction in energy-dependent rhodamine 6G efflux in presence of 0.1 M glucose after 25 mins by fluorescence assay relative to control; method in brief: as §4
Candida albicans [11] = test: Antifungal activity against fluconazole susceptible Candida albicans 0072gr by CLSI protocol based broth microdilution method; type: functional; method in brief: as §2
Candida albicans [12] = test: Antifungal activity against fluconazole susceptible Candida albicans 002B1 in presence of fluconazole by CLSI protocol based broth microdilution method; type: functional
Candida albicans [13] = test: Antifungal activity against fluconazole susceptible Candida albicans 002B1 by CLSI protocol based broth microdilution method; type: functional; method in brief: as §2
Candida albicans [14] = test: Antifungal activity against fluconazole resistant Candida albicans A171 by CLSI protocol based broth microdilution method; type: functional; method in brief: as §3
Candida albicans [15] = test: Inhibition of ABC efflux pumps in fluconazole susceptible Candida albicans 004gr assessed as reduction in energy-dependent rhodamine 6G efflux in presence of 0.1 M glucose after 25 mins by fluorescence assay relative to control; method in brief: as §4
Candida albicans [16] = test: Antifungal activity against fluconazole susceptible Candida albicans 004gr in presence of fluconazole by CLSI protocol based broth microdilution method; type: functional
Candida albicans [17] = test: Antifungal activity against fluconazole resistant Candida albicans 167-2 in presence of fluconazole by CLSI protocol based broth microdilution method; type: functional; method in brief: as §1
Candida albicans [18] = test: Inhibition of ABC efflux pumps in fluconazole susceptible Candida albicans 0072gr assessed as reduction in energy-dependent rhodamine 6G efflux in presence of 0.1 M glucose after 25 mins […] relative to control
Candida albicans [19] = test: Antifungal activity against fluconazole resistant Candida albicans 167-1 by CLSI protocol based broth microdilution method; type: functional; method in brief: as §3
Candida albicans [20] = test: Antifungal activity against fluconazole susceptible Candida albicans 004B1 in presence of fluconazole by CLSI protocol based broth microdilution method; type: functional
Candida albicans [21] = test: Antifungal activity against fluconazole susceptible Candida albicans 004gr by CLSI protocol based broth microdilution method; type: functional; method in brief: as §2
Candida albicans [22] = test: Inhibition of ergosterol biosynthesis in fluconazole resistant Candida albicans A171 at 0.5 to 1 times MIC relative to control; type: functional
Method in brief: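 Total sterols quantified by alcoholic KOH extraction in cells grown in 50 ml TSB with compounds at MIC and ½ MIC; untreated and 8 μg mL–1 fluconazole controls. Spectral scan; ergosterol content from A281.5 and A230 absorbances, dilution factor and pellet weight, correcting for 24(28) DHE.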

Candida albicans [23] = test: Antifungal activity against fluconazole susceptible Candida albicans 0072gr in presence of fluconazole by CLSI protocol based broth microdilution method; type: functional
Candida albicans [24] = test: Antifungal activity against Candida albicans ATCC 90028 in presence of fluconazole by CLSI protocol based broth microdilution method; type: functional
Candida albicans [25] = test: Inhibition of ABC efflux pumps in fluconazole susceptible Candida albicans 004B1 assessed as reduction in energy-dependent rhodamine 6G efflux in presence of 0.1 M glucose after 25 mins by fluorescence assay relative to control; method in brief: as §4
Candida albicans [26] = test: Antifungal activity against fluconazole susceptible Candida albicans 0079gr by CLSI protocol based broth microdilution method; type: functional; method in brief: as §2
Candida albicans [27] = test: Inhibition of ABC efflux pumps in fluconazole resistant Candida albicans 167-1 assessed as reduction in energy-dependent rhodamine 6G efflux in presence of 0.1 M glucose after 25 mins […] relative to control
Candida albicans [28] = test: Antifungal activity against fluconazole resistant Candida albicans A171 in presence of fluconazole by CLSI protocol based broth microdilution method; type: functional; method in brief: as §1
Candida albicans [29] = test: Antifungal activity against fluconazole susceptible Candida albicans 003gr by CLSI protocol based broth microdilution method; type: functional; method in brief: as §2
Candida albicans [30] = test: Antifungal activity against Candida albicans ATCC 90028 by CLSI protocol based broth microdilution method; type: functional; method in brief: as §2
Candida albicans [31] = test: Antifungal activity against fluconazole susceptible Candida albicans 003gr in presence of fluconazole by CLSI protocol based broth microdilution method; type: functional

c1ccc(C2=NOC(c3ccccc3)C2)cc1 (configuration not stated)
fractional inhibitory concentration index (FICI) (Candida albicans [1]): 0.531 - 0.56
MIC (Candida albicans [2]): 4 to 31 µg/mL (≈ 17.9 to 139 µM)
inhibition (INH) (Candida albicans [3]): 66 - 99%
inhibition (Candida albicans [4]): < 20%
MIC (Candida albicans [5]): 16 to 31 µg/mL (≈ 71.7 to 139 µM)
inhibition (Candida albicans [6]): < 20%
inhibition (Candida albicans [7]): < 20%
fractional inhibitory concentration index (FICI) (Candida albicans [8]): 0.75 - 2
inhibition (Candida albicans [9]): < 20%
inhibition (Candida albicans [10]): < 20%
MIC (Candida albicans [11]): 4 to 31 µg/mL (≈ 17.9 to 139 µM)
fractional inhibitory concentration index (FICI) (Candida albicans [12]): 0.75 - 2
MIC (Candida albicans [13]): 4 to 31 µg/mL (≈ 17.9 to 139 µM)
MIC (Candida albicans [14]): 16 to 31 µg/mL (≈ 71.7 to 139 µM)
inhibition (Candida albicans [15]): < 20%
fractional inhibitory concentration index (FICI) (Candida albicans [16]): 0.75 - 2
fractional inhibitory concentration index (FICI) (Candida albicans [17]): 0.531 - 0.56
inhibition (Candida albicans [18]): < 20%
MIC (Candida albicans [19]): 16 to 31 µg/mL (≈ 71.7 to 139 µM)
fractional inhibitory concentration index (FICI) (Candida albicans [20]): 0.75 - 2
MIC (Candida albicans [21]): 4 to 31 µg/mL (≈ 17.9 to 139 µM)
inhibition (INH) (Candida albicans [22]): 49 - 94%
fractional inhibitory concentration index (FICI) (Candida albicans [23]): 0.75 - 2
fractional inhibitory concentration index (FICI) (Candida albicans [24]): 0.75 - 2
inhibition (Candida albicans [25]): < 20%
MIC (Candida albicans [26]): 4 to 31 µg/mL (≈ 17.9 to 139 µM)
inhibition (Candida albicans [27]): < 20%
fractional inhibitory concentration index (FICI) (Candida albicans [28]): 0.531 - 0.56
MIC (Candida albicans [29]): 4 to 31 µg/mL (≈ 17.9 to 139 µM)
MIC (Candida albicans [30]): 4 to 31 µg/mL (≈ 17.9 to 139 µM)
fractional inhibitory concentration index (FICI) (Candida albicans [31]): 0.75 - 2

O=C(/C=C/c1ccccc1)c1ccccc1 [CHALCONE]
fractional inhibitory concentration index (FICI) (Candida albicans [1]): 0.562 - 0.62
MIC (Candida albicans [2]): 31 to 62 µg/mL (≈ 149 to 298 µM)
inhibition (INH) (Candida albicans [3]): 66 - 99%
inhibition (Candida albicans [4]): < 20%
MIC (Candida albicans [5]): 31 to 62 µg/mL (≈ 149 to 298 µM)
inhibition (Candida albicans [6]): < 20%
inhibition (Candida albicans [7]): < 20%
fractional inhibitory concentration index (FICI) (Candida albicans [8]): 0.75 - 4.38
inhibition (Candida albicans [9]): < 20%
inhibition (Candida albicans [10]): < 20%
MIC (Candida albicans [11]): 31 to 62 µg/mL (≈ 149 to 298 µM)
fractional inhibitory concentration index (FICI) (Candida albicans [12]): 0.75 - 4.38
MIC (Candida albicans [13]): 31 to 62 µg/mL (≈ 149 to 298 µM)
MIC (Candida albicans [14]): 31 to 62 µg/mL (≈ 149 to 298 µM)
inhibition (Candida albicans [15]): < 20%
fractional inhibitory concentration index (FICI) (Candida albicans [16]): 0.75 - 4.38
fractional inhibitory concentration index (FICI) (Candida albicans [17]): 0.562 - 0.62
inhibition (Candida albicans [18]): < 20%
MIC (Candida albicans [19]): 31 to 62 µg/mL (≈ 149 to 298 µM)
fractional inhibitory concentration index (FICI) (Candida albicans [20]): 0.75 - 4.38
MIC (Candida albicans [21]): 31 to 62 µg/mL (≈ 149 to 298 µM)
inhibition (INH) (Candida albicans [22]): 49 - 94%
fractional inhibitory concentration index (FICI) (Candida albicans [23]): 0.75 - 4.38
fractional inhibitory concentration index (FICI) (Candida albicans [24]): 0.75 - 4.38
inhibition (Candida albicans [25]): < 20%
MIC (Candida albicans [26]): 31 to 62 µg/mL (≈ 149 to 298 µM)
inhibition (Candida albicans [27]): < 20%
fractional inhibitory concentration index (FICI) (Candida albicans [28]): 0.562 - 0.62
MIC (Candida albicans [29]): 31 to 62 µg/mL (≈ 149 to 298 µM)
MIC (Candida albicans [30]): 31 to 62 µg/mL (≈ 149 to 298 µM)
fractional inhibitory concentration index (FICI) (Candida albicans [31]): 0.75 - 4.38
